From ChEMBL document CHEMBL1139946, “1-Aryl-4,6-dihydropyrazolo[4,3-d][1]benzazepin-5(1H)-ones: a new class of antiproliferative agents with selectivity for human leukemia and breast cancer cell lines” (Eur J Med Chem, 2007)

How the values were obtained:
[1] = biological target: Vascular endothelial growth factor receptor 2 (Homo sapiens) (UniProt P35968); experiment: Inhibition of VEGFR2 at 10 uM
[2] = biological target: 3-phosphoinositide-dependent protein kinase 1 (Homo sapiens) (UniProt O15530); experiment: Inhibition of PDK1 at 10 uM
Chain of 3-phosphoinositide-dependent protein kinase 1 (Homo sapiens) (O15530 whole entry, looked up): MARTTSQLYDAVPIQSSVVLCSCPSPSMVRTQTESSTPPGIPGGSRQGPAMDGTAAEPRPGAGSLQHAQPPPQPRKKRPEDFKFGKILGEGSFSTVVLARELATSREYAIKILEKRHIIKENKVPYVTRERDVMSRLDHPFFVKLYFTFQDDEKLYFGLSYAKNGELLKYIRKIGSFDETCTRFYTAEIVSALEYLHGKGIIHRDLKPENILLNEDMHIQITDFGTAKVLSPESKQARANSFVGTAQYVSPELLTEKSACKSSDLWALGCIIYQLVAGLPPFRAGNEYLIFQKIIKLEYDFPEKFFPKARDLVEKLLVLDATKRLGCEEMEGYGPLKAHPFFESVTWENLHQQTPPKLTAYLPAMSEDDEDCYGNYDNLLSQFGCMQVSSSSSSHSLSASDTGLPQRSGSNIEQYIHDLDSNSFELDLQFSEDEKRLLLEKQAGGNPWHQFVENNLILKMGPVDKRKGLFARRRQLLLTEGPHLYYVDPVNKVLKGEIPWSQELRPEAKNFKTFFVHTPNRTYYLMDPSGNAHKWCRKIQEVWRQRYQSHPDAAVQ

[3] = biological target: T1, NUAK family SNF1-like kinase 1 (Homo sapiens) (UniProt O60285); experiment: Inhibition of ARK5 at 10 uM
T1 sequence (whole entry): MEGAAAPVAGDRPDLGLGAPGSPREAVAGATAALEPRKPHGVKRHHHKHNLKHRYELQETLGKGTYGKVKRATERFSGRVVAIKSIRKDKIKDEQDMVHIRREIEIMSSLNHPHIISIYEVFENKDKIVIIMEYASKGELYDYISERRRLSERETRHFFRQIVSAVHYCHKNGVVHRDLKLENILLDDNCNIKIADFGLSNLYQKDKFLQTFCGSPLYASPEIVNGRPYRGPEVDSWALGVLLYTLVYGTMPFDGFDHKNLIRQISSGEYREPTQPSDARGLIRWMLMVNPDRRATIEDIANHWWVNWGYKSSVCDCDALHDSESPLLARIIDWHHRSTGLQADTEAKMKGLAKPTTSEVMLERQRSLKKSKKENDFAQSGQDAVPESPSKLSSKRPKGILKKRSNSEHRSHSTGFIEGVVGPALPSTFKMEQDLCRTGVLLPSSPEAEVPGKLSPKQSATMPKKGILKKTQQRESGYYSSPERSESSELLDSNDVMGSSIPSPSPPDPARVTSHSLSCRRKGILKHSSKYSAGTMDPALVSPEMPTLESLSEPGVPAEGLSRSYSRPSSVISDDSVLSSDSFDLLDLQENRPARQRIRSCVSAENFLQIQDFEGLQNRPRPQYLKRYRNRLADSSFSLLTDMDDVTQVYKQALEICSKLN

[4] = biological target: T2, Ephrin type-B receptor 4 (Homo sapiens) (UniProt P54760); experiment: Inhibition of EphB4 at 10 uM
T2 sequence (whole entry): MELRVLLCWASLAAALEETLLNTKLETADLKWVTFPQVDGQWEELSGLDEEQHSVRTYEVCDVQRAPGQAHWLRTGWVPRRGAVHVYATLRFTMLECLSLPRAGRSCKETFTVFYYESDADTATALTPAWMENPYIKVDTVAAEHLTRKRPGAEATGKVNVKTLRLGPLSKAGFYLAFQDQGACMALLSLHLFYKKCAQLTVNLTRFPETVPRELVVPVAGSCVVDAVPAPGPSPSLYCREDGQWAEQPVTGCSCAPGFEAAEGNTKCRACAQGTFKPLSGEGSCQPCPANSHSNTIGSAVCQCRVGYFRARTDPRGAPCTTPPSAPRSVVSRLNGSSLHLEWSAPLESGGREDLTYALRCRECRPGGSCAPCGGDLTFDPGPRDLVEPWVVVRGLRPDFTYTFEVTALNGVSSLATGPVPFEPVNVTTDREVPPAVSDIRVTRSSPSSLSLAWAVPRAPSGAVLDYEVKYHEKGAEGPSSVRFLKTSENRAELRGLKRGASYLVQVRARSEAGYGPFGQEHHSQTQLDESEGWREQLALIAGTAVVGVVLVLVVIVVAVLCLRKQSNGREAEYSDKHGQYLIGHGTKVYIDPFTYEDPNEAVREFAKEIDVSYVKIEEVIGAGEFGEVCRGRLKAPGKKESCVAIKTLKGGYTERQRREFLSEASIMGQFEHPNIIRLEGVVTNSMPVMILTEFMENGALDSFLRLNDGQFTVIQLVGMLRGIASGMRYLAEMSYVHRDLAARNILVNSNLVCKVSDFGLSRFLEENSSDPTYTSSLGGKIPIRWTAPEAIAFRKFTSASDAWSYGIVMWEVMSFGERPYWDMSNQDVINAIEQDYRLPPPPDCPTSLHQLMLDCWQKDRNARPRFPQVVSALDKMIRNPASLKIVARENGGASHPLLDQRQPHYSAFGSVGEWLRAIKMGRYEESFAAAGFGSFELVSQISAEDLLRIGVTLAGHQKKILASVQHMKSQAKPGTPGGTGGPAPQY

[5] = biological target: Angiopoietin-1 receptor (Homo sapiens) (UniProt Q02763); experiment: Inhibition of TIE2 at 10 uM
Chain of Angiopoietin-1 receptor (Homo sapiens) (Q02763 whole entry): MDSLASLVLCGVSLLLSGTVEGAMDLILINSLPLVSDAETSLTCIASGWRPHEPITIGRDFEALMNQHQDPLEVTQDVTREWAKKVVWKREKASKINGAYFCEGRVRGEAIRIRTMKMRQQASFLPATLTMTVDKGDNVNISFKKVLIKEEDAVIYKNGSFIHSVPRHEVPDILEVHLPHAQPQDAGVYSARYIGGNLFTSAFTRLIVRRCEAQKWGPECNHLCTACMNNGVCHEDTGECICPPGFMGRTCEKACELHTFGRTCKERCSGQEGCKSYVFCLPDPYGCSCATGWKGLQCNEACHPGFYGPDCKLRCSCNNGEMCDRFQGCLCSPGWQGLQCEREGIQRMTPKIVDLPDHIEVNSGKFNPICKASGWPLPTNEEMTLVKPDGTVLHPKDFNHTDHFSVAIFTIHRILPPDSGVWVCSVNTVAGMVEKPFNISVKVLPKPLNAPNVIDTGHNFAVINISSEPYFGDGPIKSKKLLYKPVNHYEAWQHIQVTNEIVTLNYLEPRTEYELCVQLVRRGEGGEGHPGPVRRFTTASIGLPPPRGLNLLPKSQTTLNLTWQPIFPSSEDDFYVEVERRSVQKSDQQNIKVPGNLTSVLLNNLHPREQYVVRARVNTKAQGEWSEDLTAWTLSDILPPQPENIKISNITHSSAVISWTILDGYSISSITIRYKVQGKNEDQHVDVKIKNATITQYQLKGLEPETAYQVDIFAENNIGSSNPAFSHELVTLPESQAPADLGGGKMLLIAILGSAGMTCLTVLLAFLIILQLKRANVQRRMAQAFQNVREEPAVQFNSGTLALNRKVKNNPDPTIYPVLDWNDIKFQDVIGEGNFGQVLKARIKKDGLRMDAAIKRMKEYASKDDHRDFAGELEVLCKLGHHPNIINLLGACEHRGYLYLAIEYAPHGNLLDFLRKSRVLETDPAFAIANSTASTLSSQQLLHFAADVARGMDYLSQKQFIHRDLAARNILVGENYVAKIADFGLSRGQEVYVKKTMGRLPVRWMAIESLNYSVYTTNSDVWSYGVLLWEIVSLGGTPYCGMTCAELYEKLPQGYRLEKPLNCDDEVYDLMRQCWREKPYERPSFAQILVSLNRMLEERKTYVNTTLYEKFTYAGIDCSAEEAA

[6] = biological target: Receptor-type tyrosine-protein kinase FLT3 (Homo sapiens) (UniProt P36888); experiment: Inhibition of FLT3 at 10 uM
Chain of Receptor-type tyrosine-protein kinase FLT3 (Homo sapiens) (P36888 whole entry): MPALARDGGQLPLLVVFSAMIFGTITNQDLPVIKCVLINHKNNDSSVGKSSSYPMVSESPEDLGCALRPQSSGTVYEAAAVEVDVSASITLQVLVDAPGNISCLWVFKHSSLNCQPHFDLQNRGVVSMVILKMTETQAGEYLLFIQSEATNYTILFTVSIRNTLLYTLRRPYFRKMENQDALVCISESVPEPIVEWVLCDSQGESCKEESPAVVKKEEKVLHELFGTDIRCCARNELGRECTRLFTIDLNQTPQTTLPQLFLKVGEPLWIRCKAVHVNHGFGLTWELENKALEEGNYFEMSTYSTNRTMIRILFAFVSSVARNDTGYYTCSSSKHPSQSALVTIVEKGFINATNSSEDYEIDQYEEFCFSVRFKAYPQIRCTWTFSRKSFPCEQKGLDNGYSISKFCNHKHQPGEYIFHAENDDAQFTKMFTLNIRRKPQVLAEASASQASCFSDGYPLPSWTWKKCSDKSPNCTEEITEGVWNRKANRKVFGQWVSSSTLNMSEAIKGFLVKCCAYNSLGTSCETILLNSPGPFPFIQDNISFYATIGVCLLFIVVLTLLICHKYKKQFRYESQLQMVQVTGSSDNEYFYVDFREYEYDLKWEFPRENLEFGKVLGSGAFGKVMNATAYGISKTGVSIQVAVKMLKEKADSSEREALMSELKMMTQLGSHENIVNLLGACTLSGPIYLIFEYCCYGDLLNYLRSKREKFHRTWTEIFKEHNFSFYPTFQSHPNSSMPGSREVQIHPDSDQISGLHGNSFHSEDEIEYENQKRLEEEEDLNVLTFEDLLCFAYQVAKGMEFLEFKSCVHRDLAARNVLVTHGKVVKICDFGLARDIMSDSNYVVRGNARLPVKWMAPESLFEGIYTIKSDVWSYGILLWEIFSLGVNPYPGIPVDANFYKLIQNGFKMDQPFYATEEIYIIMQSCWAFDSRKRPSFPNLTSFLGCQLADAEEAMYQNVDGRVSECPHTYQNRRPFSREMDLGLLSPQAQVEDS

[7] = biological target: Focal adhesion kinase 1 (Homo sapiens) (UniProt Q05397); experiment: Inhibition of FAK at 10 uM
Chain of Focal adhesion kinase 1 (Homo sapiens) (Q05397 2-1052 limits assumed): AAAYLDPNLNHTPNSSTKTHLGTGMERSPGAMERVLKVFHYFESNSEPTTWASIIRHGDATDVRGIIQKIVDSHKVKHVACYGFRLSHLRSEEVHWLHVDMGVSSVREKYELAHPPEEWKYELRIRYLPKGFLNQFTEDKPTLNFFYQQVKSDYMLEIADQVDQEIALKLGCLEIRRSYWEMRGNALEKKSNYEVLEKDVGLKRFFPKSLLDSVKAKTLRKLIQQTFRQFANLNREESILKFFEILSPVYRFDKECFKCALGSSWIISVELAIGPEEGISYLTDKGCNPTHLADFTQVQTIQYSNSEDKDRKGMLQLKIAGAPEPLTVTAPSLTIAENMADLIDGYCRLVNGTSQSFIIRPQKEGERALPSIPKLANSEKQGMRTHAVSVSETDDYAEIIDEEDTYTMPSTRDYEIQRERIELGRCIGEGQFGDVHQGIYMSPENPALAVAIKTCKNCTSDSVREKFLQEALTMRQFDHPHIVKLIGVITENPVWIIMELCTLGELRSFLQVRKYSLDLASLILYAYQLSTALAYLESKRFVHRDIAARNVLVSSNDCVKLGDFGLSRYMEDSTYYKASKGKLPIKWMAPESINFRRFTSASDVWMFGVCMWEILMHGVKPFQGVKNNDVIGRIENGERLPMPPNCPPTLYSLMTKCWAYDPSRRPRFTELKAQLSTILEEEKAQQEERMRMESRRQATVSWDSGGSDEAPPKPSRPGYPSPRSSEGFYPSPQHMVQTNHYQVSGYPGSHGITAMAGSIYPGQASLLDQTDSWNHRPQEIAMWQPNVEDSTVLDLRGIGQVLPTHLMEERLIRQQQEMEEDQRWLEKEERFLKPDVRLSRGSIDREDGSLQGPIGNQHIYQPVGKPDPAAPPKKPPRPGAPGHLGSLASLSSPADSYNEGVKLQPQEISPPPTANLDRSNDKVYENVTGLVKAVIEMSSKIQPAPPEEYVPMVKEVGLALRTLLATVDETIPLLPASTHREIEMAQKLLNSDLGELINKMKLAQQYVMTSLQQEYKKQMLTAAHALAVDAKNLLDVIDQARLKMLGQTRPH

MCF7 = experiment: Antiproliferative activity against human MCF7 cells at 100 uM after 48 hrs relative to control; type: functional; details: MCF7, 48 h
Outline: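 NCI three-cell-line prescreen (MCF7 breast, NCI-H460 non-small cell lung, SF-268 CNS). Cells inoculated and preincubated in microtiter plates, then exposed to test agent at 10^-4 M for 48 h. Alamar blue end-point read-out. Growth of treated cells expressed as percent of untreated control cells.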

[8] = biological target: Hepatocyte growth factor receptor (Homo sapiens) (UniProt P08581); experiment: Inhibition of MET at 10 uM
[9] = biological target: Receptor tyrosine-protein kinase erbB-2 (Homo sapiens) (UniProt P04626); experiment: Inhibition of ERBB2 at 10 uM
Chain of Receptor tyrosine-protein kinase erbB-2 (Homo sapiens) (P04626 whole entry): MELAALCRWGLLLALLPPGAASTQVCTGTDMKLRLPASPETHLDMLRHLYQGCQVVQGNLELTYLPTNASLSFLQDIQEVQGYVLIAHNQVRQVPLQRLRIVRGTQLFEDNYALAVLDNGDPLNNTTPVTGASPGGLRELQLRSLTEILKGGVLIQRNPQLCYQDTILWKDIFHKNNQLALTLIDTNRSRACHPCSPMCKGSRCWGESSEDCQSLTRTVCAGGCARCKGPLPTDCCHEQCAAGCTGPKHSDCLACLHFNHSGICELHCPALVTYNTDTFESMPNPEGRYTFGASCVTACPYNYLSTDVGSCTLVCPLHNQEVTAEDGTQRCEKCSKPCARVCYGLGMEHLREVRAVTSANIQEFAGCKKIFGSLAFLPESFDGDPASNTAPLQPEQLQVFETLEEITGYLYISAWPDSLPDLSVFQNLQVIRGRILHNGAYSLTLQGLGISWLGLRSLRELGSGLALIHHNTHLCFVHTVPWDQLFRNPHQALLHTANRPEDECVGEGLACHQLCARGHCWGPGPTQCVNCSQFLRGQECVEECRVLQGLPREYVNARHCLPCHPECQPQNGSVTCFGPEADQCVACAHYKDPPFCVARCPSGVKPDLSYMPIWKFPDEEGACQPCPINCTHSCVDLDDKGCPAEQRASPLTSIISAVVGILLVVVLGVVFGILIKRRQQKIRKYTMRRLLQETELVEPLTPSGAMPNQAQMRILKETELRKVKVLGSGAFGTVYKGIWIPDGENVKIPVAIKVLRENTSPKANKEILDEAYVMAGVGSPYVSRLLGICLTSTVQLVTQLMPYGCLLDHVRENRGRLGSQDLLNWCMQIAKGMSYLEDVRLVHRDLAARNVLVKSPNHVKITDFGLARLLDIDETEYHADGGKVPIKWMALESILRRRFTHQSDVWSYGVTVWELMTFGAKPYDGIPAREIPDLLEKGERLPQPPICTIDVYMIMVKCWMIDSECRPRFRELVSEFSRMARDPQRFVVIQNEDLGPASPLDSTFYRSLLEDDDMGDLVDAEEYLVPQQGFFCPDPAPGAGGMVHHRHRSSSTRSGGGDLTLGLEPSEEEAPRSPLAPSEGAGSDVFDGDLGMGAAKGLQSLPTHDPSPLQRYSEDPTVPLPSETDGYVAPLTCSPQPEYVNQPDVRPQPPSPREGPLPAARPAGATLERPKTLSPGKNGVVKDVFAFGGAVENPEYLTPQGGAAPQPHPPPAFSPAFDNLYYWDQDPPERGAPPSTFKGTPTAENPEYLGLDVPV

## O=C1Cc2cnn(-c3ccccc3Br)c2-c2ccccc2N1
[1]
  inhibition: < 40%
[2]
  inhibition: < 40%
[3]
  inhibition: < 40%
[4]
  inhibition: < 40%
[5]
  inhibition: < 40%
[6]
  inhibition: < 40%
[7]
  inhibition: < 40%
MCF7
  growth, % of control at 100 µM: 69%
[8]
  inhibition: < 40%
[9]
  inhibition: < 40%

## O=C1Cc2cnn(-c3ccc([N+](=O)[O-])cc3)c2-c2ccccc2N1
[1]
  inhibition: < 40%
[2]
  inhibition: < 40%
[3]
  inhibition: < 40%
[4]
  inhibition: < 40%
[5]
  inhibition: < 40%
[6]
  inhibition: < 40%
[7]
  inhibition: < 40%
MCF7
  growth, % of control at 100 µM: 55%
[8]
  inhibition: < 40%
[9]
  inhibition: < 40%

## Cc1ccccc1-n1ncc2c1-c1ccccc1NC(=O)C2
[1]
  inhibition: < 40%
[2]
  inhibition: < 40%
[3]
  inhibition: < 40%
[4]
  inhibition: < 40%
[5]
  inhibition: < 40%
[6]
  inhibition: < 40%
[7]
  inhibition: < 40%
MCF7
  growth, % of control at 100 µM: 64%
[8]
  inhibition: < 40%
[9]
  inhibition: < 40%

## O=C1Cc2cnn(-c3ccc(Br)cc3)c2-c2ccccc2N1
[1]
  inhibition: < 40%
[2]
  inhibition: < 40%
[3]
  inhibition: < 40%
[4]
  inhibition: < 40%
[5]
  inhibition: < 40%
[6]
  inhibition: < 40%
[7]
  inhibition: < 40%
MCF7
  growth, % of control at 100 µM: 51%
[8]
  inhibition: < 40%
[9]
  inhibition: < 40%

## COc1ccc(-n2ncc3c2-c2ccccc2NC(=O)C3)cc1
[1]
  inhibition: < 40%
[2]
  inhibition: < 40%
[3]
  inhibition: < 40%
[4]
  inhibition: < 40%
[5]
  inhibition: < 40%
[6]
  inhibition: < 40%
[7]
  inhibition: < 40%
MCF7
  growth, % of control at 100 µM: 60%
[8]
  inhibition: < 40%
[9]
  inhibition: < 40%

## CC(C)(C)c1ccc(-n2ncc3c2-c2ccccc2NC(=O)C3)cc1
[1]
  inhibition: < 40%
[2]
  inhibition: < 40%
[3]
  inhibition: < 40%
[4]
  inhibition: < 40%
[5]
  inhibition: < 40%
[6]
  inhibition: < 40%
[7]
  inhibition: < 40%
MCF7
  growth, % of control at 100 µM: 130%
[8]
  inhibition: < 40%
[9]
  inhibition: < 40%

## O=C1Cc2cnn(-c3ccccc3F)c2-c2ccccc2N1
[1]
  inhibition: < 40%
[2]
  inhibition: < 40%
[3]
  inhibition: < 40%
[4]
  inhibition: < 40%
[5]
  inhibition: < 40%
[6]
  inhibition: < 40%
[7]
  inhibition: < 40%
MCF7
  growth, % of control at 100 µM: 66%
[8]
  inhibition: < 40%
[9]
  inhibition: < 40%

## Cc1ccc(-n2ncc3c2-c2ccccc2NC(=O)C3)cc1
[1]
  inhibition: < 40%
[2]
  inhibition: < 40%
[3]
  inhibition: < 40%
[4]
  inhibition: < 40%
[5]
  inhibition: < 40%
[6]
  inhibition: < 40%
[7]
  inhibition: < 40%
MCF7
  growth, % of control at 100 µM: 57%
[8]
  inhibition: < 40%
[9]
  inhibition: < 40%

## O=C1Cc2cnn(-c3cccc(Cl)c3)c2-c2ccccc2N1
[1]
  inhibition: < 40%
[2]
  inhibition: < 40%
[3]
  inhibition: < 40%
[4]
  inhibition: < 40%
[5]
  inhibition: < 40%
[6]
  inhibition: < 40%
[7]
  inhibition: < 40%
MCF7
  growth, % of control at 100 µM: 64%
[8]
  inhibition: < 40%
[9]
  inhibition: < 40%

## O=C1Cc2cnn(-c3ccccc3)c2-c2ccccc2N1
[1]
  inhibition: < 40%
[2]
  inhibition: < 40%
[3]
  inhibition: < 40%
[4]
  inhibition: < 40%
[5]
  inhibition: < 40%
[6]
  inhibition: < 40%
[7]
  inhibition: < 40%
MCF7
  growth, % of control at 100 µM: 55%
[8]
  inhibition: < 40%
[9]
  inhibition: < 40%

## O=C1Cc2cnn(-c3cc(Cl)cc(Cl)c3)c2-c2ccccc2N1
[1]
  inhibition: < 40%
[2]
  inhibition: < 40%
[3]
  inhibition: < 40%
[4]
  inhibition: < 40%
[5]
  inhibition: < 40%
[6]
  inhibition: < 40%
[7]
  inhibition: < 40%
MCF7
  growth, % of control at 100 µM: 40%
[8]
  inhibition: < 40%
[9]
  inhibition: < 40%

## O=C1Cc2cnn(-c3ccc(C(F)(F)F)cc3)c2-c2ccccc2N1
[1]
  inhibition: < 40%
[2]
  inhibition: < 40%
[3]
  inhibition: < 40%
[4]
  inhibition: < 40%
[5]
  inhibition: < 40%
[6]
  inhibition: < 40%
[7]
  inhibition: < 40%
MCF7
  growth, % of control at 100 µM: 52%
[8]
  inhibition: < 40%
[9]
  inhibition: < 40%

## O=C1Cc2cnn(-c3ccccc3Cl)c2-c2ccccc2N1
[1]
  inhibition: < 40%
[2]
  inhibition: < 40%
[3]
  inhibition: < 40%
[4]
  inhibition: < 40%
[5]
  inhibition: < 40%
[6]
  inhibition: < 40%
[7]
  inhibition: < 40%
MCF7
  growth, % of control at 100 µM: 66%
[8]
  inhibition: < 40%
[9]
  inhibition: < 40%

## O=C1Cc2cnn(-c3ccc(F)cc3F)c2-c2ccccc2N1
[1]
  inhibition: < 40%
[2]
  inhibition: < 40%
[3]
  inhibition: < 40%
[4]
  inhibition: < 40%
[5]
  inhibition: < 40%
[6]
  inhibition: < 40%
[7]
  inhibition: < 40%
MCF7
  growth, % of control at 100 µM: 61%
[8]
  inhibition: < 40%
[9]
  inhibition: < 40%

## O=C1Cc2cnn(-c3ccc(Cl)cc3)c2-c2ccccc2N1
[1]
  inhibition: < 40%
[2]
  inhibition: < 40%
[3]
  inhibition: < 40%
[4]
  inhibition: < 40%
[5]
  inhibition: < 40%
[7]
  inhibition: < 40%
MCF7
  growth, % of control at 100 µM: 54%
[8]
  inhibition: < 40%
[9]
  inhibition: < 40%
